In series [1] the test system is MOLM-13. Kind of series: Antiproliferative activity against human MOLM-13 cells assessed as inhibition of cell growth incubated for 48 hrs by CCK8 assay. The series is classed as functional, cell-based. The following applies: MOLM-13, 48 h. The method, boiled down: (§1)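 CCK-8 growth-inhibition assay in the malignant haematological lines MOLM-13, NB4 and Jeko-1 and in normal PBMC. Cells were treated across a range of doses and IC50 taken as the half-maximal growth-inhibitory concentration. Data are mean ± SD of triplicate samples, and experiments were repeated at least three times.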
(In general: Tetrazolium dyes change colour on reduction, which living cells bring about.)

Series [2] deals with NB-4. Put plainly: Antiproliferative activity against human NB4 cells assessed as inhibition of cell growth incubated for 48 hrs by CCK8 assay. The series is classed as functional, cell-based. The following applies: NB-4, 48 h. The method, boiled down:
as §1

Series [3] has as its system JeKo-1. Put plainly: Antiproliferative activity against human JeKo-1 cells assessed as inhibition of cell growth incubated for 48 hrs by CCK8 assay. The series is classed as functional, cell-based. The following applies: JeKo-1, 48 h. In a few lines: as §1
Series [4] concerns NB-4. Put plainly: Antiproliferative activity against human NB4 cells assessed as cell growth inhibition at 10 uM incubated for 48 hrs by CCK8 assay relative to control. As to conditions: read-out: GI. The series is classed as functional. The method, boiled down: (§2)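 Single-concentration screen of six cancer cell lines. Cells were exposed to 10 μM compound and growth was measured by CCK-8 assay. Results are reported as inhibition rate at 10 μM.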

The subject of series [5] is MOLM-13. Put plainly: Antiproliferative activity against human MOLM-13 cells assessed as cell growth inhibition at 10 uM incubated for 48 hrs by CCK8 assay relative to control. The following applies: read-out: GI. The series is classed as functional. In a few lines:
as §2

For series [6], the system named is JeKo-1. Kind of series: Antiproliferative activity against human JeKo-1 cells assessed as cell growth inhibition at 10 uM incubated for 48 hrs by CCK8 assay relative to control. As to conditions: read-out: GI. The series is classed as functional. In a few lines:
as §2

For another series, the system named is A549. Put plainly: Antiproliferative activity against human A549 cells assessed as cell growth inhibition at 10 uM incubated for 48 hrs by CCK8 assay relative to control. As to conditions: read-out: GI. The series is classed as functional. In a few lines: as §2
For series [7], the system named is HeLa. Put plainly: Antiproliferative activity against human HeLa cells assessed as cell growth inhibition at 10 uM incubated for 48 hrs by CCK8 assay relative to control. The series is classed as functional. The following applies: read-out: GI. The method, boiled down: as §2
The subject of a further series is U-251. Put plainly: Antiproliferative activity against human U-251 cells assessed as cell growth inhibition at 10 uM incubated for 48 hrs by CCK8 assay relative to control. The series is classed as functional. As to conditions: read-out: GI. The method, boiled down:
as §2

Series [8] deals with MOLM-13. Put plainly: Cell cycle arrest in human MOLM-13 cells assessed as accumulation of G0/G1 phase cells at 10 uM incubated for 24 hrs by RNase A/PI staining based flow cytometry analysis (reference value: 38.14%). The series is classed as functional. (A flow cytometer gives signals particle by particle.)
Series [9] relates to MOLM-13. Kind of series: Cell cycle arrest in human MOLM-13 cells assessed as accumulation of G2/M phase cells at 10 uM incubated for 24 hrs by RNase A/PI staining based flow cytometry analysis (reference value: 11.74%). The series is classed as functional.
Series [10] concerns MOLM-13. Put plainly: Cell cycle arrest in human MOLM-13 cells assessed as accumulation of S phase cells at 10 uM incubated for 24 hrs by RNase A/PI staining based flow cytometry analysis (reference value: 50.12%). The series is classed as functional.
Series [11] concerns MOLM-13. Put plainly: Induction of apoptosis in human MOLM-13 cells assessed as viable cells at 10 uM incubated for 48 hrs by Annexin V-FITC/PI staining based flow cytometric analysis (reference value: 92.24%). The series is classed as functional. As to conditions: read-out: Activity.
In series [12] the test system is MOLM-13. Kind of series: Induction of apoptosis in human MOLM-13 cells assessed as early apoptotic cells at 10 uM incubated for 48 hrs by Annexin V-FITC/PI staining based flow cytometric analysis (reference value: 4.10%). The series is classed as functional.
In series [13] the test system is MOLM-13. Kind of series: Induction of apoptosis in human MOLM-13 cells assessed as late apoptotic cells at 10 uM incubated for 48 hrs by Annexin V-FITC/PI staining based flow cytometric analysis (reference value: 3.17%). The series is classed as functional.
Series [14] has as its system MOLM-13. Kind of series: Induction of apoptosis in human MOLM-13 cells assessed as necrotic cells at 10 uM incubated for 48 hrs by Annexin V-FITC/PI staining based flow cytometric analysis (reference value: 0.48%). The series is classed as functional.
In series [15] the test system is HeLa. Kind of series: Antiproliferative activity against human HeLa cells assessed as inhibition of cell proliferation. The series is classed as functional, cell-based.
The subject of another series is MCF7. Put plainly: Antiproliferative activity against human MCF7 cells assessed as inhibition of cell proliferation. The series is classed as functional, cell-based.
Series [16] in a line: Antiproliferative activity against Renal 1983 cells (unknown origin) assessed as inhibition of cell proliferation. The series is classed as functional, cell-based. The following applies: Renal 1983 cell.
The subject of a further series is PBMC. Kind of series: Cytotoxicity against human PBMC assessed as reduction in cell viability incubated for 48 hrs by CCK8 assay. The series is classed as toxicity, cell-based. In a few lines:
as §1

Series [17] deals with MOLM-13. Put plainly: Cell cycle arrest in human MOLM-13 cells assessed as accumulation of G0/G1 phase cells at 2.5 uM incubated for 24 hrs by RNase A/PI staining based flow cytometry analysis (reference value: 38.14%). The series is classed as functional.
In series [18] the test system is MOLM-13. Put plainly: Cell cycle arrest in human MOLM-13 cells assessed as accumulation of G2/M phase cells at 2.5 uM incubated for 24 hrs by RNase A/PI staining based flow cytometry analysis (reference value: 11.74%). The series is classed as functional.
For series [19], the system named is MOLM-13. Put plainly: Cell cycle arrest in human MOLM-13 cells assessed as accumulation of S phase cells at 2.5 uM incubated for 24 hrs by RNase A/PI staining based flow cytometry analysis (reference value: 50.12%). The series is classed as functional.
In series [20] the test system is MOLM-13. Kind of series: Cell cycle arrest in human MOLM-13 cells assessed as accumulation of G0/G1 phase cells at 5 uM incubated for 24 hrs by RNase A/PI staining based flow cytometry analysis (reference value: 38.14%). The series is classed as functional.
Series [21] relates to MOLM-13. Kind of series: Cell cycle arrest in human MOLM-13 cells assessed as accumulation of G2/M phase cells at 5 uM incubated for 24 hrs by RNase A/PI staining based flow cytometry analysis (reference value: 11.74%). The series is classed as functional.
Series [22] concerns MOLM-13. Kind of series: Cell cycle arrest in human MOLM-13 cells assessed as accumulation of S phase cells at 5 uM incubated for 24 hrs by RNase A/PI staining based flow cytometry analysis (reference value: 50.12%). The series is classed as functional.
The subject of series [23] is MOLM-13. Put plainly: Induction of apoptosis in human MOLM-13 cells assessed as viable cells at 2.5 uM incubated for 48 hrs by Annexin V-FITC/PI staining based flow cytometric analysis (reference value: 92.24%). The series is classed as functional. As to conditions: read-out: Activity.
Series [24] concerns MOLM-13. Kind of series: Induction of apoptosis in human MOLM-13 cells assessed as early apoptotic cells at 2.5 uM incubated for 48 hrs by Annexin V-FITC/PI staining based flow cytometric analysis (reference value: 4.10%). The series is classed as functional.
Series [25] relates to MOLM-13. Put plainly: Induction of apoptosis in human MOLM-13 cells assessed as late apoptotic cells at 2.5 uM incubated for 48 hrs by Annexin V-FITC/PI staining based flow cytometric analysis (reference value: 3.17%). The series is classed as functional.
Series [26] relates to MOLM-13. Kind of series: Induction of apoptosis in human MOLM-13 cells assessed as necrotic cells at 2.5 uM incubated for 48 hrs by Annexin V-FITC/PI staining based flow cytometric analysis (reference value: 0.48%). The series is classed as functional.
For series [27], the system named is MOLM-13. Put plainly: Induction of apoptosis in human MOLM-13 cells assessed as viable cells at 5 uM incubated for 48 hrs by Annexin V-FITC/PI staining based flow cytometric analysis (reference value: 92.24%). The series is classed as functional. As to conditions: read-out: Activity.
In series [28] the test system is MOLM-13. Kind of series: Induction of apoptosis in human MOLM-13 cells assessed as early apoptotic cells at 5 uM incubated for 48 hrs by Annexin V-FITC/PI staining based flow cytometric analysis (reference value: 4.10%). The series is classed as functional.
Series [29] has as its system MOLM-13. Put plainly: Induction of apoptosis in human MOLM-13 cells assessed as late apoptotic cells at 5 uM incubated for 48 hrs by Annexin V-FITC/PI staining based flow cytometric analysis (reference value: 3.17%). The series is classed as functional.
The test system of series [30] is MOLM-13. Kind of series: Induction of apoptosis in human MOLM-13 cells assessed as necrotic cells at 5 uM incubated for 48 hrs by Annexin V-FITC/PI staining based flow cytometric analysis (reference value: 0.48%). The series is classed as functional.

In general, IC50 refers to the point on the concentration scale where inhibition reaches its midpoint. `COc1ccc2c(c1OC)C(=O)O[C@@H]2[C@H]1c2c(c(Br)c3c(c2OC)OCO3)CCN1C`: the concentration for half-maximal inhibition (IC50) with MOLM-13 [1] was 15.3 µM; in the series with NB-4 [2], 16.3 µM; in the series on JeKo-1 [3] it was 11.5 µM. Also, the inhibition of growth at 10 µM with NB-4 [4] was 38.3%; in the series on MOLM-13 [5], 41.9%; with JeKo-1 [6], 48.9%; in the series with A549 it was 15.9%; in the series on HeLa [7], 28.1%; in the series on U-251, < 5%. Also, the Activity is recorded as 32.96% in the series on MOLM-13 [8]; 36.44% with MOLM-13 [9]; 30.6% with MOLM-13 [10]; 10.63% with MOLM-13 [12]; 10.56% in the series with MOLM-13 [13]; 0.69% with MOLM-13 [14]. In addition, in the series on MOLM-13 [11], the viability at 10 µM is 78.1%.
Turning to `COc1ccc2c(c1OC)C(=O)O[C@@H]2[C@H]1c2c(cc3c(c2OC)OCO3)CCN1C` [NOSCAPINE], the 50% inhibitory concentration (IC50) with MOLM-13 [1] is > 20 µM; in the series with NB-4 [2] it was > 20 µM; in the series on JeKo-1 [3], > 20 µM; in the series on HeLa [15], 25 µM; with MCF7, 42 µM; in series [16], 39 µM. Besides, the inhibition of growth at 10 µM with NB-4 [4] is 26.7%; with MOLM-13 [5], 19%; in the series on JeKo-1 [6] it was < 5%; with A549, < 5%; in the series with HeLa [7] it was < 5%; with U-251, < 5%. For the same molecule, the Activity in the series on MOLM-13 [8] was found to be 25.66%; in the series with MOLM-13 [9], 13.8%; with MOLM-13 [10], 60.54%; with MOLM-13 [12] it was 6.9%; in the series with MOLM-13 [13], 8.44%; with MOLM-13 [14], 1.71%. Moreover, in the series on MOLM-13 [11], the viability at 10 µM was found to be 83%.
For `COc1ccc2c(c1OC)C(=O)O[C@@H]2[C@H]1c2c(c(CC3CN(C(=O)OCc4ccccc4)C3)c3c(c2OC)OCO3)CCN1C(=O)OC(C)(C)C`, the IC50 with MOLM-13 [1] turned out to be 3.12 µM; in the series with NB-4 [2], 5.25 µM; in the series on JeKo-1 [3], 3.39 µM. Besides, the inhibition of growth at 10 µM in the series on NB-4 [4] stood at 60.5%; with MOLM-13 [5], 79.8%; with JeKo-1 [6], 74.3%; in the series on A549, 57%; in the series with HeLa [7], 62.7%; with U-251, 37.1%. Further, the Activity entry in the series on PBMC is listed as “Non-Toxic”; in the series on MOLM-13 [17] it was 36.94%; in the series on MOLM-13 [18] it was 16.36%; in the series on MOLM-13 [19], 46.7%; in the series on MOLM-13 [20], 16.37%; with MOLM-13 [21], 9.96%. The Activity in the series with MOLM-13 [22] stood at 73.67%; with MOLM-13 [8] it was 12.45%; in the series with MOLM-13 [9], 5.11%; with MOLM-13 [10], 82.44%; in the series on MOLM-13 [24], 5.01%; with MOLM-13 [25], 4.35%. For the same molecule, the Activity is 0.52% with MOLM-13 [26]; 16.95% in the series on MOLM-13 [28]; 18.62% with MOLM-13 [29]; 2.41% in the series with MOLM-13 [30]; 19.67% in the series with MOLM-13 [12]; 23.68% in the series on MOLM-13 [13]. Also, the Activity in the series on MOLM-13 [14] is recorded as 3.2%. Moreover, the viability at 2.5 µM in the series on MOLM-13 [23] amounted to 90.1%. Also, in the series with MOLM-13 [27], the viability at 5 µM is 62%. Also, the viability at 10 µM in the series on MOLM-13 [11] came out at 53.5%.
